The RNAGym collection of RNA variant scans (doi:10.1126/science.aae0568)
Fewer inactive variants are shown than the library holds.

B1: tRNA (parent)
chain: GUUCCGUUGGCGUAAUGGUAACGCGUCUCCCUCCUAAGGAGAAGACUGCGGGUUCGAGUCCCGUACGGAACG

Variants of: B1
Assay: yeast fitness relative to wild type (ratio to wild type); higher = fitter; tRNA-Arg(CCU), competitive growth, 37 C, YPD
Method in brief: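 Variants of the tRNA-Arg(CCU) gene, chemically synthesised with a 3% per-site mutation rate at 69 sites, were placed at the native genomic locus in Saccharomyces cerevisiae. The pooled strains were competed in YPD at 37°C for 24 hours in six parallel replicates. Gene amplicons from the start population and from each end population were read by 100-nucleotide paired-end sequencing. Darwinian fitness relative to wild type came from changes in genotype frequencies; genotypes needed ≥ 100 starting reads, and estimates < 0.5 were set to 0.5.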

GUUCCGUUGGCGUAAUCGUAACGCGUCUCCCUCCUAAGGAGAAGUCUGCGGGUUCGAGUCCCGUCCGGAACG and GUUCCGUUGGCGUAAUCGUAGCGCGGCUCCCUCCUAAGGAGAAGACUGCGGGUUCGAGUCCCGUACGGAACG cannot be ordered by yeast fitness: at most 0.5 for the first, at most 0.5 for the second.

Going from GUUCCGUUGGCGUAAUCGUAGCGCGUCUCCCUCCUAAGGCGAACACUGCGGGUUCGAGUCACGUACGGAACG to GUUCCGUUGGCGUAAUCGUAACGCGUCUCCCUCCUGAGGAGAAGACUGCGGGUUCGAGUCCCGUAUGGCACG, the yeast fitness rises from 0.622 to 0.803.

Going from GUUCCGUUGGCGUAAUCGUAACGCGUCUCCCUCCUGAGGAGAAGACUGCGGGUUCGGGUCCCGUAUGGCACG to GUUCCGUUGGCGUAAUCGUAACGCGUCUCCCUCCUAGGGAGAAGACUGCGGGUUCCAGUCCCGUACGGAACG, the yeast fitness falls from 0.59 to at most 0.5.

Compared with GUUCCGUUGGCGUAAUCGUAACGCGUCUCCCUCCUGAGGAGAAGACUGUGGGUUCGAGUCCCGUAUGGCACG, GUUCCGUUGGCGUAAUCGUAACGCGUCUCCCUCCUACGGCGAAGACUGCGGGUUCGAGUCUCGUACGAAACG is lower in yeast fitness: 0.598 for the first, at most 0.5 for the second.

Going from GUUCCGUUGGCGUAAUCGUAAAGCGUCUCCCCCCUAAGGAGAAGACUGCGGGUUCGAGUCCCGUACGGAACG to GUUCCGUUGGCGUAAUAGUAACGCGUCUCCCCCCUAAGGGGAAGACUGCGGGUUCGAGUCCCGUACGGAACG, the yeast fitness rises from 0.553 to 0.573.

Going from GUUCCGUUGGCGUAAUAGUAACGCGUCUCCCUCCUAAGGAGAAGACUGCGGGUUCGAGUCCCGCACGGAACG to GUUCCGUUGGCGUAAUAGUAACGCGUCUCCCUCCUAAGGAGAAGACUGCGGGUUCGAGUCCCGUACGCAACG, the yeast fitness rises from 0.878 to 0.928.

Going from GUUCCGUUGGCGUAAUAGUAACGCGUCUCCCUCCUAAGGAGAAGACUGCGGGUUCGAGUCCCGUACGAAACG to GUUCCGUUGGCGUAAUAGAAACGUCUCUCCCUCCUAAGGAGAAGACUGCGGGUUCGAGUCCCGUACGGAACG, the yeast fitness falls from 0.81 to at most 0.5.

GUUCCGUUGGCGUAAUAGUAACGCGUCUCCCCCCUAAGGGGAAGACUGCGGGUUCGAGUCCCGUACGGAGCG and GUUCCGUUGGCGUAAUCGUCACGCGUCUCCCUCCUAAGGAGAAGACUGCGGCUUCGAGUCCCGUACGGAACG cannot be ordered by yeast fitness: at most 0.5 for the first, at most 0.5 for the second.

First: GUUCCGUUGGCGUAAUAGUAACGCGUCUCCCACCUAAGGAGAAGACUGCGGGUUCGAGUCCCGUACCGAACG
Second: GUUCCGUUGGCGUAAUAGUAACGCGUCUCCCUCCUAAGGAGAAGACUGCGGGUACGAGUCCCGUACGGAGCG
The yeast fitness of the first is higher: 0.6 for the first, at most 0.5 for the second.

Going from GUUCCGUUGGCGUAAUAGUAACGCGUCCCCCUCCUAAGGAGCAGACUGCGGGUUCGAGUCCUGUACGGAUCG to GUUCCGUUGGCGUAAUCGUAGCGCGUUUCCCUGCUAAGGAGUAGACUGCGGGUUCGAGUCCCGUACGGAACG, the yeast fitness rises from at most 0.5 to 0.621.

GUUCCGUUGGCGUAAUCGUACCGCGUCCCCCUCCUAAGGAGAAGACUGCGGGUUCGAGUACCGUGCGGAACG and GUUCCGUUGGCGUAAUCGUAACGCGUCUCCCUCCUAAGGAGAUGACUACGGGUUCGAGUCCCGUAGGGAACG cannot be ordered by yeast fitness: at most 0.5 for the first, at most 0.5 for the second.

Going from GUUCCGUUGGCGUAAUCGUAACGCGUCUCCCUCCUAAGGAGAAGACUGCGGGUUCGGGUCCCGUACAGAACG to GUUCCGUUGGCGUAAUCGUAACGCGUCUCCCUCCUAAGGAGCAGACUGCGGGUUCGAGUCACGUACGGAACG, the yeast fitness falls from 0.56 to at most 0.5.

First: GUUCCGUUGGCGUAAUCGUAACGCGUCUCCCUCCUAAGGAGAUGACUGCGGGUUCGAGUCCCGUACGGAACG
Second: GUUCCGUUGGCGUAAUCGUAACGCGUCUCCCUCCUAGGGAGAAGACUGCGGGUUUGAGUCCCGUACGGAACG
The yeast fitness of the first is higher: 0.589 for the first, at most 0.5 for the second.

GUUCCGUUGGCGUAAUAGUAACGCGUCCCCCUCCUAAGGAGAAGAUUGCGGGUUCGAGUCCCAUACGGAACG and GUUCCGUUGGCGUAAUCGUAACGCGUCUCCCUCCUAAGGAGGAGACUGCGGGUUCGAGUCCCGUACGGAGCG cannot be ordered by yeast fitness: at most 0.5 for the first, at most 0.5 for the second.

GUUCCGUUGGCGUAAUAGUAACGCGUCACCCUCCUAGGGAGAAGACUGCGGGUUCGAGUCCCGUACGGAACG and GUUCCGUUGGCGUAAUCGUAAGGCGCCUCCCUCCUAAGGAGAAGACAGCGGGUUCGAGUCCCGUAGGGAACG cannot be ordered by yeast fitness: at most 0.5 for the first, at most 0.5 for the second.

GUUCCGUUGGCGUAAUAGUAACGCGUCUCCCUCCUAAGGAGAAGACUGCGGGUUCCACUCCCGUACGAAACG and GUUCCGUUGGCGUAAUAGUAACGCGUCGCCCUCCUAAGGAGGAGACUGCGGGUUCGAGUCCCGUACGUAACG cannot be ordered by yeast fitness: at most 0.5 for the first, at most 0.5 for the second.

Compared with GUUCCGUUGGCGUAAUCGUAAGGCGUCUCCCUCCUAAGGAGAAGACUGCGGGUUCGAGUCCCGUACGGAACG, GUUCCGUUGGCGUAAUCGUAGCGCGUCUCCCUCCUAAGGAGAAGACUGCGGGUUCGAGGCCCGUCCGGAACG is lower in yeast fitness: 0.619 for the first, at most 0.5 for the second.

First: GUUCCGUUGGCGUAAUCGUUACGCGUCUCCCUGCUAAGGAGAAGACUGCGGGUUCGAGUCCCGUACGGAUCG
Second: GUUCCGUUGGCGUAAUCGUAAAGCGUCUCCGUCCUAAGGAGAAGACUGCGGGUUGGAGUCCCGUACGAAACG
The yeast fitness of the first is lower: at most 0.5 for the first, 0.587 for the second.

Going from GUUCCGUUGGCGUAAUCGUAACGCGUCUCCCUCCUAAGGAGAAGACUGCGGGUUCGGGUCCCGUACGGAACG to GUUCCGUUGGCGUAAUCGUAAAGCGUCCCCCUCCUAAGGGGAAGCCUGCGGGUUCGAGUCCCGUAGGGUACG, the yeast fitness falls from 0.68 to at most 0.5.
